Assays:
Rattus norvegicus [1] = species: Rattus norvegicus; assay: Radioactivity distribution in kidney of normal fischer rat after injection of syn-[18F]-FMACBC after 120 min.; type: ADME, organism-based; settings: in vivo, 2 h
Outline: (§1)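 Male Fischer 344 rats (200–250 g), normal, fed ad libitum, given ~85 μCi of 18F tracer in 0.3 mL sterile water IV through a tail vein catheter. Anesthesia was ketamine:xylazine IM. Groups of four were killed at 5, 30, 60 and 120 min. Tissues were weighed and gamma-counted against dose standards, decay-corrected, and expressed as mean % injected dose per gram.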

Rattus norvegicus [2] = species: Rattus norvegicus; assay: Radioactivity distribution in kidney of normal fischer rat after injection of syn-[18F]-FMACBC after 60 min.; type: ADME, organism-based; settings: in vivo, 1 h; outline: as §1
Rattus norvegicus [3] = species: Rattus norvegicus; assay: Radioactivity distribution in muscle of normal fischer rat after injection of syn-[18F]-FMACBC after 120 min.; type: ADME, organism-based, Muscle tissue; settings: in vivo, 2 h
Outline: (§2)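 Normal male Fischer 344 rats (200–250 g) were anesthetised with ketamine:xylazine i.m. and given about 85 μCi tracer in 0.3 mL sterile water via a tail vein catheter. Groups of four were killed at 5, 30, 60 and 120 min. Selected tissues were weighed and gamma counted with dose standards, decay-corrected, and expressed as mean %ID/g.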

Rattus norvegicus [4] = species: Rattus norvegicus; assay: Radioactivity distribution in muscle of normal fischer rat after injection of syn-[18F]-FMACBC after 30 min.; type: ADME, organism-based, Muscle tissue; settings: in vivo, 0.5 h; outline: as §2
Rattus norvegicus [5] = species: Rattus norvegicus; assay: Radioactivity distribution in brain of normal fischer rat after injection of anti-[18F]FMACBC after 120 min.; type: ADME, organism-based; settings: in vivo, 2 h; outline: as §1
Rattus norvegicus [6] = species: Rattus norvegicus; assay: Radioactivity distribution in brain of normal fischer rat after injection of anti-[18F]FMACBC after 60 min.; type: ADME, organism-based; settings: in vivo, 1 h; outline: as §1
Rattus norvegicus [7] = species: Rattus norvegicus; assay: Radioactivity distribution in brain of normal fischer rat after injection of syn-[18F]-FMACBC after 120 min.; type: ADME, organism-based; settings: in vivo, 2 h; outline: as §1
Rattus norvegicus [8] = species: Rattus norvegicus; assay: Radioactivity distribution in spleen of normal fischer rat after injection of anti-[18F]FMACBC after 5 min.; type: ADME, organism-based; settings: in vivo; outline: as §2
Rattus norvegicus [9] = species: Rattus norvegicus; assay: Radioactivity distribution in spleen of normal fischer rat after injection of syn-[18F]-FMACBC after 60 min.; type: ADME, organism-based; settings: in vivo, 1 h; outline: as §2
Rattus norvegicus [10] = species: Rattus norvegicus; assay: Radioactivity distribution in pancreas of tumor-bearing fischer rat after injection of anti-[18F]FMACBC after 120 min; type: ADME, organism-based; settings: in vivo, 2 h
Outline: (§3)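 Male Fischer 344 rats with intracranial 9L gliosarcoma (4 × 10^4 cells stereotaxically implanted; used 17–19 days after implantation). About 35 μCi tracer in 0.3 mL sterile water was given by tail vein to awake, restrained rats. Rats were killed at 5, 60 or 120 min. Tissues, tumor and contralateral brain were weighed and gamma counted, decay-corrected, and expressed as %ID/g; n = 3–5 per time point.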

Rattus norvegicus [11] = species: Rattus norvegicus; assay: Radioactivity distribution in pancreas of tumor-bearing fischer rat after injection of anti-[18F]FMACBC after 5 min; type: ADME, organism-based; settings: in vivo; outline: as §3
Rattus norvegicus [12] = species: Rattus norvegicus; assay: Radioactivity distribution in pancreas of tumor-bearing fischer rat after injection of anti-[18F]FMACBC after 60 min; type: ADME, organism-based; settings: in vivo, 1 h; outline: as §3
Rattus norvegicus [13] = species: Rattus norvegicus; assay: Radioactivity distribution in lung of tumor-bearing fischer rat after injection of anti-[18F]FMACBC after 5 min; type: ADME, organism-based; settings: in vivo; outline: as §3
Rattus norvegicus [14] = species: Rattus norvegicus; assay: Radioactivity distribution in lungs of normal fischer rat after injection of syn-[18F]-FMACBC after 30 min.; type: ADME, organism-based, Lung; settings: in vivo, 0.5 h; outline: as §2
Rattus norvegicus [15] = species: Rattus norvegicus; assay: Radioactivity distribution in pancreas of normal fischer rat after injection of anti-[18F]FMACBC after 5 min.; type: ADME, organism-based; settings: in vivo; outline: as §2
Rattus norvegicus [16] = species: Rattus norvegicus; assay: Radioactivity distribution in testis of normal fischer rat after injection of anti-[18F]FMACBC after 30 min.; type: ADME, organism-based; settings: in vivo, 0.5 h; outline: as §2
Rattus norvegicus [17] = species: Rattus norvegicus; assay: Radioactivity distribution in testis of normal fischer rat after injection of syn-[18F]-FMACBC after 120 min.; type: ADME, organism-based; settings: in vivo, 2 h; outline: as §2
Rattus norvegicus [18] = species: Rattus norvegicus; assay: Radioactivity distribution in liver of tumor-bearing fischer rat after injection of syn-[18F]-FMACBC after 120 min; type: ADME, organism-based; settings: in vivo, 2 h; outline: as §3
Rattus norvegicus [19] = species: Rattus norvegicus; assay: Radioactivity distribution in liver of tumor-bearing fischer rat after injection of syn-[18F]-FMACBC after 60 min; type: ADME, organism-based; settings: in vivo, 1 h; outline: as §3
Rattus norvegicus [20] = species: Rattus norvegicus; assay: Radioactivity distribution in lung of normal fischer rat after injection of anti-[18F]FMACBC after 60 min.; type: ADME, organism-based; settings: in vivo, 1 h; outline: as §2
Rattus norvegicus [21] = species: Rattus norvegicus; assay: Radioactivity distribution in testis of tumor-bearing fischer rat after injection of anti-[18F]FMACBC after 120 min; type: ADME, organism-based; settings: in vivo, 2 h; outline: as §3
Rattus norvegicus [22] = species: Rattus norvegicus; assay: Radioactivity distribution in testis of tumor-bearing fischer rat after injection of anti-[18F]FMACBC after 5 min; type: ADME, organism-based; settings: in vivo; outline: as §3
Rattus norvegicus [23] = species: Rattus norvegicus; assay: Radioactivity distribution in testis of tumor-bearing fischer rat after injection of anti-[18F]FMACBC after 60 min; type: ADME, organism-based; settings: in vivo, 1 h; outline: as §3
Rattus norvegicus [24] = species: Rattus norvegicus; assay: Radioactivity distribution in testis of tumor-bearing fischer rat after injection of syn-[18F]-FMACBC after 5 min; type: ADME, organism-based; settings: in vivo; outline: as §3
Rattus norvegicus [25] = species: Rattus norvegicus; assay: Radioactivity distribution in heart of tumor-bearing fischer rat after injection of syn-[18F]-FMACBC after 5 min; type: ADME, organism-based; settings: in vivo
Outline: (§4)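 Male Fischer 344 rats carrying intracranial rat 9L gliosarcoma, made by stereotaxic injection of 4 × 10^4 cells 17–19 days before. Awake restrained rats received ~35 μCi of 18F tracer in 0.3 mL sterile water IV by tail vein and were killed at 5, 60 or 120 min, n = 3–5. Tissues were weighed, gamma-counted, decay-corrected and expressed as % injected dose per gram.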

Rattus norvegicus [26] = species: Rattus norvegicus; assay: Radioactivity distribution in heart of normal fischer rat after injection of syn-[18F]-FMACBC after 120 min.; type: ADME, organism-based; settings: in vivo, 2 h; outline: as §1
Rattus norvegicus [27] = species: Rattus norvegicus; assay: Radioactivity distribution in blood of normal fischer rat after injection of anti-[18F]FMACBC after 30 min.; type: ADME, organism-based; settings: in vivo, 0.5 h; outline: as §1
Rattus norvegicus [28] = species: Rattus norvegicus; assay: Radioactivity distribution in blood of normal fischer rat after injection of anti-[18F]FMACBC after 60 min.; type: ADME, organism-based; settings: in vivo, 1 h; outline: as §1
Rattus norvegicus [29] = species: Rattus norvegicus; assay: Radioactivity distribution in blood of normal fischer rat after injection of syn-[18F]-FMACBC after 5 min.; type: ADME, organism-based; settings: in vivo; outline: as §1
Rattus norvegicus [30] = species: Rattus norvegicus; assay: Radioactivity distribution in bone of normal fischer rat after injection of anti-[18F]FMACBC after 30 min.; type: ADME, organism-based, Bone element; settings: in vivo, 0.5 h; outline: as §1
Rattus norvegicus [31] = species: Rattus norvegicus; assay: Radioactivity distribution in bone of normal fischer rat after injection of syn-[18F]-FMACBC after 120 min.; type: ADME, organism-based, Bone element; settings: in vivo, 2 h; outline: as §1
Rattus norvegicus [32] = species: Rattus norvegicus; assay: Radioactivity distribution in liver of normal fischer rat after injection of anti-[18F]FMACBC after 120 min.; type: ADME, organism-based; settings: in vivo, 2 h; outline: as §1
Rattus norvegicus [33] = species: Rattus norvegicus; assay: Radioactivity distribution in liver of normal fischer rat after injection of anti-[18F]FMACBC after 60 min.; type: ADME, organism-based; settings: in vivo, 1 h; outline: as §1
Rattus norvegicus [34] = species: Rattus norvegicus; assay: Radioactivity distribution in liver of normal fischer rat after injection of syn-[18F]-FMACBC after 30 min.; type: ADME, organism-based; settings: in vivo, 0.5 h; outline: as §1
Rattus norvegicus [35] = species: Rattus norvegicus; assay: Radioactivity distribution in liver of normal fischer rat after injection of syn-[18F]-FMACBC after 120 min.; type: ADME, organism-based; settings: in vivo, 2 h; outline: as §1
Rattus norvegicus [36] = species: Rattus norvegicus; assay: Radioactivity distribution in brain of normal fischer rat after injection of syn-[18F]-FMACBC after 30 min.; type: ADME, organism-based; settings: in vivo, 0.5 h; outline: as §1
Rattus norvegicus [37] = species: Rattus norvegicus; assay: Radioactivity distribution in brain of tumor-bearing fischer rat after injection of anti-[18F]FMACBC after 120 min; type: ADME, organism-based; settings: in vivo, 2 h; outline: as §4
Rattus norvegicus [38] = species: Rattus norvegicus; assay: Radioactivity distribution in brain of tumor-bearing fischer rat after injection of syn-[18F]-FMACBC after 120 min; type: ADME, organism-based; settings: in vivo, 2 h; outline: as §4
Rattus norvegicus [39] = species: Rattus norvegicus; assay: Radioactivity distribution in testis of tumor-bearing fischer rat after injection of syn-[18F]-FMACBC after 60 min; type: ADME, organism-based; settings: in vivo, 1 h; outline: as §3
Rattus norvegicus [40] = species: Rattus norvegicus; assay: Radioactivity distribution in testis of normal fischer rat after injection of syn-[18F]-FMACBC after 60 min.; type: ADME, organism-based; settings: in vivo, 1 h; outline: as §2
Rattus norvegicus [41] = species: Rattus norvegicus; assay: Radioactivity distribution in kidney of normal fischer rat after injection of anti-[18F]FMACBC after 30 min.; type: ADME, organism-based; settings: in vivo, 0.5 h; outline: as §1

N[C@]1(C(=O)O)C[C@@H](CF)C1
ID/g (Rattus norvegicus [1]): 0.46% | ID/g (Rattus norvegicus [2]): 0.45% | ID/g (Rattus norvegicus [3]): 0.6% | ID/g (Rattus norvegicus [4]): 0.58% | ID/g (Rattus norvegicus [5]): 0.25% | ID/g (Rattus norvegicus [6]): 0.25% | ID/g (Rattus norvegicus [7]): 0.21% | ID/g (Rattus norvegicus [8]): 1.03% | ID/g (Rattus norvegicus [9]): 0.54% | ID/g (Rattus norvegicus [10]): 2.17% | ID/g (Rattus norvegicus [11]): 3.26% | ID/g (Rattus norvegicus [12]): 2.48% | ID/g (Rattus norvegicus [13]): 0.55% | ID/g (Rattus norvegicus [14]): 0.46% | ID/g (Rattus norvegicus [15]): 2.56% | ID/g (Rattus norvegicus [16]): 0.25% | ID/g (Rattus norvegicus [17]): 0.22% | ID/g (Rattus norvegicus [18]): 0.25% | ID/g (Rattus norvegicus [19]): 0.33% | ID/g (Rattus norvegicus [20]): 0.41% | ID/g (Rattus norvegicus [21]): 0.23% | ID/g (Rattus norvegicus [22]): 0.23% | ID/g (Rattus norvegicus [23]): 0.26% | ID/g (Rattus norvegicus [24]): 0.19% | ID/g (Rattus norvegicus [25]): 0.52% | ID/g (Rattus norvegicus [26]): 0.6% | ID/g (Rattus norvegicus [27]): 0.39% | ID/g (Rattus norvegicus [28]): 0.33% | ID/g (Rattus norvegicus [29]): 0.53% | ID/g (Rattus norvegicus [30]): 0.31% | ID/g (Rattus norvegicus [31]): 0.32% | ID/g (Rattus norvegicus [32]): 0.48% | ID/g (Rattus norvegicus [33]): 0.47% | ID/g (Rattus norvegicus [34]): 0.37% | ID/g (Rattus norvegicus [35]): 0.52% | ID/g (Rattus norvegicus [36]): 0.24% | ID/g (Rattus norvegicus [37]): 0.28% | ID/g (Rattus norvegicus [38]): 0.27% | ID/g (Rattus norvegicus [39]): 0.22% | ID/g (Rattus norvegicus [40]): 0.23% | ID/g (Rattus norvegicus [41]): 0.67%
